Tested on: U2OS
Experiment: Multiplex assay against U2OS
Format: toxicity, cell-based
Details: human
Method in brief: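 Hoechst33342, BioTracker Green Microtubule Cytoskeleton Dye, MitoTracker Red and Annexin V Alexa Fluor 680 were added to live cells at seeding, and imaging on a CQ1 microscope at 37°C and 5% CO2 followed compound addition. Gating by CellPathfinder machine learning separated cells into Hoechst high-intensity objects or normal cells, then normal cells into healthy, pyknosed or fragmented nuclei, then pyknosed cells into mitotic or apoptotic. Per cents of healthy-nucleus cells are reported for the tubulin, mitochondrial-mass and membrane-permeability phenotypes.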

[1] = 12 h, 1 µM, compound concentration 1 uM, replicate 1
[2] = 12 h, 1 µM, compound concentration 1 uM, replicate 2
[3] = 12 h, 10 µM, compound concentration 10 uM, replicate 1
[4] = 12 h, 10 µM, compound concentration 10 uM, replicate 2
[5] = 24 h, 1 µM, compound concentration 1 uM, replicate 1
[6] = 24 h, 1 µM, compound concentration 1 uM, replicate 2
[7] = 24 h, 10 µM, compound concentration 10 uM, replicate 1
[8] = 24 h, 10 µM, compound concentration 10 uM, replicate 2
[9] = 48 h, 1 µM, compound concentration 1 uM, replicate 1
[10] = 48 h, 1 µM, compound concentration 1 uM, replicate 2
[11] = 48 h, 10 µM, compound concentration 10 uM, replicate 1
[12] = 48 h, 10 µM, compound concentration 10 uM, replicate 2

For `CSCC[C@H](NC=O)C(=O)N[C@@H](CC(C)C)C(=O)N[C@@H](Cc1ccccc1)C(=O)O`, the “Population Apoptotic (%)” value [1] was 73%, the “Population Fragmented Nuclei (%)” value [1] was 29% and the “Population Mitochondria Different-Phenotype (%)” value [1] was 4%. For the same compound, the “Population Mitotic Cells (%)” value [1] was 26%, the “Total Cell Count” value [1] was 254 and the “Population Apoptotic (%)” value [2] was 100%. For the same compound, the “Population Fragmented Nuclei (%)” value [2] was 17%, the “Population Healthy Nuclei (%)” value [2] was 75% and the “Population Mitochondria Different-Phenotype (%)” value [2] was 3%. The “Population Mitotic Cells (%)” value [2] was 0%, the “Total Cell Count” value [2] was 135 and the “Population Apoptotic (%)” value [3] was 69%. For the same compound, the “Population Fragmented Nuclei (%)” value [3] was 23%, the “Population Healthy Nuclei (%)” value [3] was 70% and the “Population Mitochondria Different-Phenotype (%)” value [3] was 1%. For the same compound, the “Population Mitotic Cells (%)” value [3] was 30%, the “Total Cell Count” value [3] was 202 and the “Population Apoptotic (%)” value [4] was 90%. The “Population Fragmented Nuclei (%)” value [4] was 16%, the “Population Healthy Nuclei (%)” value [4] was 74% and the “Population Membrane Permeable-Phenotype (%)” value [4] was 4%. For the same compound, the “Population Mitochondria Different-Phenotype (%)” value [4] was 2%, the “Total Cell Count” value [4] was 123 and the “Population Apoptotic (%)” value [5] was 91%. For the same compound, the “Population Fragmented Nuclei (%)” value [5] was 24%, the “Population Mitochondria Different-Phenotype (%)” value [5] was 3% and the “Population Mitotic Cells (%)” value [5] was 8%. The “Total Cell Count” value [5] was 288, the “Population Apoptotic (%)” value [6] was 90% and the “Population Fragmented Nuclei (%)” value [6] was 17%. The “Population Healthy Nuclei (%)” value [6] was 75%, the “Population Mitochondria Different-Phenotype (%)” value [6] was 0% and the “Total Cell Count” value [6] was 147. For the same compound, the “Population Apoptotic (%)” value [7] was 76%, the “Population Fragmented Nuclei (%)” value [7] was 23% and the “Population Healthy Nuclei (%)” value [7] was 68%. The “Population Mitochondria Different-Phenotype (%)” value [7] was 1%, the “Population Mitotic Cells (%)” value [7] was 23% and the “Total Cell Count” value [7] was 247. For the same compound, the “Population Apoptotic (%)” value [8] was 100%, the “Population Fragmented Nuclei (%)” value [8] was 19% and the “Population Healthy Nuclei (%)” value [8] was 70%. For the same compound, the “Population Membrane Permeable-Phenotype (%)” value [8] was 8%, the “Population Mitochondria Different-Phenotype (%)” value [8] was 2% and the “Population Mitotic Cells (%)” value [8] was 0%. The “Total Cell Count” value [8] was 147, the “Population Fragmented Nuclei (%)” value [9] was 16% and the “Population Healthy Nuclei (%)” value [9] was 75%. The “Population Membrane Permeable-Phenotype (%)” value [9] was 4%, the “Population Mitochondria Different-Phenotype (%)” value [9] was 3% and the “Population Mitotic Cells (%)” value [9] was 15%. The “Total Cell Count” value [9] was 411, the “Population Fragmented Nuclei (%)” value [10] was 18% and the “Population Healthy Nuclei (%)” value [10] was 68%. For the same compound, the “Population Mitochondria Different-Phenotype (%)” value [10] was 1%, the “Population Mitotic Cells (%)” value [10] was 3% and the “Total Cell Count” value [10] was 202. For the same compound, the “Population Apoptotic (%)” value [11] was 90%, the “Population Fragmented Nuclei (%)” value [11] was 20% and the “Population Healthy Nuclei (%)” value [11] was 70%. The “Population Membrane Permeable-Phenotype (%)” value [11] was 4%, the “Population Mitochondria Different-Phenotype (%)” value [11] was 2% and the “Population Mitotic Cells (%)” value [11] was 9%. For the same compound, the “Total Cell Count” value [11] was 362, the “Population Apoptotic (%)” value [12] was 100% and the “Population Fragmented Nuclei (%)” value [12] was 53%. The “Population Healthy Nuclei (%)” value [12] was 25%, the “Population Membrane Permeable-Phenotype (%)” value [12] was 80% and the “Population Mitochondria Different-Phenotype (%)” value [12] was 50%. For the same compound, the “Population Mitotic Cells (%)” value [12] was 0% and the “Total Cell Count” value [12] was 41.
In the case of `CCCn1c(=O)c2[nH]c(C3CCCC3)nc2n(CCC)c1=O` [1,3-DIPROPYL-8-CYCLOPENTYLXANTHINE [DPCPX]], the “Population Apoptotic (%)” value [1] is reported as 87%, the “Population Fragmented Nuclei (%)” value [1] is reported as 25% and the “Population Healthy Nuclei (%)” value [1] is reported as 64%. The “Population Hoechst High Intensity Objects (%)” value [1] was 1%, the “Population Membrane Permeable-Phenotype (%)” value [1] was 1% and the “Population Mitochondria Different-Phenotype (%)” value [1] was 3%. For the same compound, the “Population Mitotic Cells (%)” value [1] was 12%, the “Population Normal (%)” value [1] was 98% and the “Population Pyknosed Nuclei (%)” value [1] was 9%. The “Population Tubulin-Different-Phenotype (%)” value [1] was 1%, the “Total Cell Count” value [1] was 250 and the “Population Apoptotic (%)” value [2] was 93%. The “Population Fragmented Nuclei (%)” value [2] was 15%, the “Population Healthy Nuclei (%)” value [2] was 72% and the “Population Hoechst High Intensity Objects (%)” value [2] was 0%. The “Population Membrane Permeable-Phenotype (%)” value [2] was 7%, the “Population Mitochondria Different-Phenotype (%)” value [2] was 4% and the “Population Mitotic Cells (%)” value [2] was 6%. The “Population Normal (%)” value [2] was 100%, the “Population Pyknosed Nuclei (%)” value [2] was 12% and the “Population Tubulin-Different-Phenotype (%)” value [2] was 5%. The “Total Cell Count” value [2] was 125, the “Population Apoptotic (%)” value [3] was 68% and the “Population Fragmented Nuclei (%)” value [3] was 30%. For the same compound, the “Population Healthy Nuclei (%)” value [3] was 60%, the “Population Hoechst High Intensity Objects (%)” value [3] was 2% and the “Population Membrane Permeable-Phenotype (%)” value [3] was 5%. For the same compound, the “Population Mitochondria Different-Phenotype (%)” value [3] was 1%, the “Population Mitotic Cells (%)” value [3] was 31% and the “Population Normal (%)” value [3] was 97%. The “Population Pyknosed Nuclei (%)” value [3] was 9%, the “Population Tubulin-Different-Phenotype (%)” value [3] was 3% and the “Total Cell Count” value [3] was 206. For the same compound, the “Population Apoptotic (%)” value [4] was 100%, the “Population Fragmented Nuclei (%)” value [4] was 21% and the “Population Healthy Nuclei (%)” value [4] was 69%. For the same compound, the “Population Hoechst High Intensity Objects (%)” value [4] was 3%, the “Population Membrane Permeable-Phenotype (%)” value [4] was 6% and the “Population Mitochondria Different-Phenotype (%)” value [4] was 9%. The “Population Mitotic Cells (%)” value [4] was 0%, the “Population Normal (%)” value [4] was 96% and the “Population Pyknosed Nuclei (%)” value [4] was 8%. The “Total Cell Count” value [4] was 96, the “Population Apoptotic (%)” value [5] was 83% and the “Population Fragmented Nuclei (%)” value [5] was 24%. The “Population Healthy Nuclei (%)” value [5] was 68%, the “Population Hoechst High Intensity Objects (%)” value [5] was 3% and the “Population Membrane Permeable-Phenotype (%)” value [5] was 5%. The “Population Mitochondria Different-Phenotype (%)” value [5] was 3%, the “Population Mitotic Cells (%)” value [5] was 16% and the “Population Normal (%)” value [5] was 96%. The “Population Pyknosed Nuclei (%)” value [5] was 7%, the “Population Tubulin-Different-Phenotype (%)” value [5] was 4% and the “Total Cell Count” value [5] was 261. For the same compound, the “Population Apoptotic (%)” value [6] was 87%, the “Population Fragmented Nuclei (%)” value [6] was 13% and the “Population Healthy Nuclei (%)” value [6] was 74%. The “Population Hoechst High Intensity Objects (%)” value [6] was 2%, the “Population Membrane Permeable-Phenotype (%)” value [6] was 8% and the “Population Mitotic Cells (%)” value [6] was 12%. For the same compound, the “Population Normal (%)” value [6] was 97%, the “Population Pyknosed Nuclei (%)” value [6] was 11% and the “Total Cell Count” value [6] was 138. The “Population Apoptotic (%)” value [7] was 89%, the “Population Fragmented Nuclei (%)” value [7] was 27% and the “Population Healthy Nuclei (%)” value [7] was 64%. The “Population Hoechst High Intensity Objects (%)” value [7] was 2%, the “Population Membrane Permeable-Phenotype (%)” value [7] was 7% and the “Population Mitochondria Different-Phenotype (%)” value [7] was 0%. The “Population Mitotic Cells (%)” value [7] was 10%, the “Population Normal (%)” value [7] was 97% and the “Population Pyknosed Nuclei (%)” value [7] was 8%. For the same compound, the “Population Tubulin-Different-Phenotype (%)” value [7] was 0%, the “Total Cell Count” value [7] was 234 and the “Population Apoptotic (%)” value [8] was 100%. The “Population Fragmented Nuclei (%)” value [8] was 21%, the “Population Healthy Nuclei (%)” value [8] was 71% and the “Population Hoechst High Intensity Objects (%)” value [8] was 4%. The “Population Membrane Permeable-Phenotype (%)” value [8] was 3%, the “Population Mitochondria Different-Phenotype (%)” value [8] was 3% and the “Population Mitotic Cells (%)” value [8] was 0%. The “Population Normal (%)” value [8] was 95%, the “Population Pyknosed Nuclei (%)” value [8] was 6% and the “Total Cell Count” value [8] was 120. The “Population Apoptotic (%)” value [9] was 86%, the “Population Fragmented Nuclei (%)” value [9] was 20% and the “Population Healthy Nuclei (%)” value [9] was 69%. For the same compound, the “Population Hoechst High Intensity Objects (%)” value [9] was 1%, the “Population Membrane Permeable-Phenotype (%)” value [9] was 3% and the “Population Mitochondria Different-Phenotype (%)” value [9] was 1%. For the same compound, the “Population Mitotic Cells (%)” value [9] was 13%, the “Population Normal (%)” value [9] was 98% and the “Population Pyknosed Nuclei (%)” value [9] was 10%. For the same compound, the “Population Tubulin-Different-Phenotype (%)” value [9] was 2%, the “Total Cell Count” value [9] was 364 and the “Population Apoptotic (%)” value [10] was 92%. For the same compound, the “Population Fragmented Nuclei (%)” value [10] was 17%, the “Population Hoechst High Intensity Objects (%)” value [10] was 2% and the “Population Membrane Permeable-Phenotype (%)” value [10] was 8%. The “Population Mitochondria Different-Phenotype (%)” value [10] was 4%, the “Population Mitotic Cells (%)” value [10] was 8% and the “Population Normal (%)” value [10] was 97%. For the same compound, the “Population Pyknosed Nuclei (%)” value [10] was 13%, the “Population Tubulin-Different-Phenotype (%)” value [10] was 3% and the “Total Cell Count” value [10] was 196. For the same compound, the “Population Apoptotic (%)” value [11] was 77%, the “Population Fragmented Nuclei (%)” value [11] was 24% and the “Population Healthy Nuclei (%)” value [11] was 62%. For the same compound, the “Population Hoechst High Intensity Objects (%)” value [11] was 2%, the “Population Membrane Permeable-Phenotype (%)” value [11] was 4% and the “Population Mitochondria Different-Phenotype (%)” value [11] was 1%. For the same compound, the “Population Mitotic Cells (%)” value [11] was 22%, the “Population Normal (%)” value [11] was 97% and the “Population Pyknosed Nuclei (%)” value [11] was 12%. For the same compound, the “Population Tubulin-Different-Phenotype (%)” value [11] was 3%, the “Total Cell Count” value [11] was 322 and the “Population Apoptotic (%)” value [12] was 100%. For the same compound, the “Population Fragmented Nuclei (%)” value [12] was 19%, the “Population Healthy Nuclei (%)” value [12] was 73% and the “Population Hoechst High Intensity Objects (%)” value [12] was 3%. For the same compound, the “Population Membrane Permeable-Phenotype (%)” value [12] was 5%, the “Population Mitochondria Different-Phenotype (%)” value [12] was 3% and the “Population Mitotic Cells (%)” value [12] was 0%. The “Population Normal (%)” value [12] was 96%, the “Population Pyknosed Nuclei (%)” value [12] was 6% and the “Population Tubulin-Different-Phenotype (%)” value [12] was 0%. For the same compound, the “Total Cell Count” value [12] was 165.
